Bioassay records: PubChem BioAssay, several laboratories
Efa HMGR inh: blocks class II HMG-CoA reductase of Enterococcus faecalis; purified E. faecalis HMGR, NADPH absorbance 340 nm kinetic; inhibition, % at 10 µM; 0.41% of 190,000 active; AID 1066;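 active = inhibition above a set limit, the median over all tested compounds plus 3 SD, cut at about 9.5% in these data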;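 also: enzyme runs in reverse so mevalonate oxidation gives rising NADPH absorbance; 0% = complete reaction with DMSO and 100% = background rate lacking mevalonate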
Furin inh: human furin inhibition. P09958. inhibition, % at 20 µM or 30 µM. purified furin, fluorogenic substrate cleavage. AID 463115. 0.061% of 220,000 active; in the data active = inhibition above about 25%
Target sequence (P09958 108-714 limits assumed): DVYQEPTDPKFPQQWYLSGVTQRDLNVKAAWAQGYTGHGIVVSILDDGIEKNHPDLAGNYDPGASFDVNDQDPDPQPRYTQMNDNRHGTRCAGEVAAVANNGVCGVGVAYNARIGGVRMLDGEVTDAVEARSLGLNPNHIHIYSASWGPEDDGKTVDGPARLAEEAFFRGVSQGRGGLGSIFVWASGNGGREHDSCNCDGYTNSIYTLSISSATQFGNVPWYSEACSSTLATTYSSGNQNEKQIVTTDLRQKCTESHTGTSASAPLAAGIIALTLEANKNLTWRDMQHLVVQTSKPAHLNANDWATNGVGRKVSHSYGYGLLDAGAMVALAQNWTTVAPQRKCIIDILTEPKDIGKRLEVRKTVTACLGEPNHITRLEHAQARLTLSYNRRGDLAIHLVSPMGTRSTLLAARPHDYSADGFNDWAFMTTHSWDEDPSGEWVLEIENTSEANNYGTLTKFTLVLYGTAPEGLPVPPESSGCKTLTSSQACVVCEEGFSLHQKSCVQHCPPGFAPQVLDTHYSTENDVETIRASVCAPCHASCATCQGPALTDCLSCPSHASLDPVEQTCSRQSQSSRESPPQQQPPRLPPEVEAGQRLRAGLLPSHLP
ABCG2 inh: inhibitors of human ABCG2 transporter, ABCB1 counter-screen. IgMXP3 cells, JC-1 efflux, flow cytometry. inhibition, % at 6.6 µM. 0.1% of 190,000 active. AID 1325;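 active = inhibition above 80%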;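 also: 0% = DMSO and 100% = nicardipine control wells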
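Incubation: cells with compound and JC-1, 10 min at 25 °C, rotating, no wash / Test system: IgMXP3 (ABCG2) plus far-red-tagged CCRF-Adr (ABCB1) cells / Compound dosing: one concentration, 6.6 µM final / Also added: JC-1 fluorescent substrate / Evaluation: efflux inhibition in percent versus controls / Detection: flow cytometry, 530 nm JC-1 signal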
PERK inhibitor: inhibitors of human PERK kinase; Q9NZJ5; CHO PERK-DD fusion, SEAP luminescence translation reporter; inhibition, % at 5.6 µM; 0.17% of 220,000 active; AID 1416;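 active = inhibition above the mean inhibition of all tested compounds plus 3 SD, set separately per screening campaign, cut at about 2.9% in these data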;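 also: PERK kinase domain activated by AP20187 dimerizer at 100 nM; 0% = DMSO with dimerizer and 100% = rapamycin at 8.4 µM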
Rad51 HR inh: Rad51 (human) homologous recombination inhibition; 0.085% of 200,000 active; hRad51 DNA strand exchange, fluorescence dequenching; inhibition, % at 10 µM;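 active = inhibition above 40% at the single screening dose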;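 also: 0% = DMSO control wells and 100% = blanks with heterologous ssDNA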
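Material: Human Rad51 nucleoprotein filaments preassembled on unlabelled ssDNA | Also added: Labelled 47-mer dsDNA for strand exchange | Dosing: Single dose, 10 µM final compound | Schedule: 30-min compound preincubation and 15-min exchange, both room temperature | Technique: Fluorescence dequenching at 485/520 nm | Measure: Percent inhibition relative to plate controls and blanks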
ABCB1 block: blocks JC-1 efflux by human ABCB1 transporter; P08183; CCRF-Adr cells, flow cytometry; 0.067% of 190,000 active; AID 1326; inhibition, % at 6.6 µM; in the data active = inhibition above about 40%;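 also: 0% = vehicle and 100% = reference inhibitor; higher value means more JC-1 retained so stronger ABCB1 efflux block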
* hit, by the source's call; / = not tested or not shown. Most compounds without a hit are left out; they make up all but 0.77% or so of the library.

SMILES	Efa HMGR inh	Furin inh	ABCG2 inh	PERK inhibitor	Rad51 HR inh	ABCB1 block
CCn1cc(C(=O)O)c(=O)c2cc(F)c(N3CCN(C(=S)NC(=O)c4ccccc4Cl)CC3)cc21	/	-16	/	1	13	/
CCN1CC(CCN2CCOCC2)C(c2ccccc2)(c2ccccc2)C1=O (stereo not given)	/	/	/	/	3	/
CC(=O)c1ccc(S(=O)(=O)N2CCN(C(C)=O)CC2)cc1	6	-22	2	0	1	0
O=C(CCC(=O)c1ccc(F)cc1)OC1CCOC1=O (stereo not given)	-3	-24	0	0	/	0
CN1CCN(S(=O)(=O)c2ccc(NC(=O)c3cccc(S(=O)(=O)N4CCCC4)c3)cc2)CC1	-3	-16	6	-1	-6	1
CCc1cccc(CC)c1NC(=O)CO/N=C(\N)CC(=O)NC1CCCCC1	2	-6	4	1	5	1
CCOC(=O)C(=O)Nc1ncc(Cl)s1	/	-16	/	1	/	/
CC(=O)NNc1ncnc2c1cnn2-c1ccc(C)c(Cl)c1	12*	-33	2	1	0	0
Cn1cc(NC(=O)c2cc(NC(=O)c3cc(NC=O)cn3C)cn2C)cc1C(=O)NCCC(=N)N	/	-24	/	/	48*	/
CCOC(=O)C1(CCCc2ccccc2)CCN(C(=O)CN2C(=O)CSC2=O)CC1	-3	-22	2	1	/	5
Cc1ccc(S(=O)(=O)N2CCOCC2)cc1N/N=C(\C#N)c1nc2ccccc2[nH]1	-8	4	13	-1	-3	6
Cc1cc(NC(=O)CSc2nc(-c3ccccc3Cl)nc3c2c(=O)n(C)c(=O)n3C)no1	-2	-25	10	2	/	2
Cc1[nH]nc2c1C1(CCC3(CC1)OCCO3)C(C#N)=C(N)O2	10*	-17	4	0	-6	1
CSc1nc(-c2ccccc2)cn1-c1ccc(NC(C)=O)cc1	9.8*	-27	2	1	1	0
Cc1cc(C)cc(Nc2c(F)c(F)c(F)c(F)c2C(=O)O)c1	9.6*	-23	0	1	-1	0
CS(=O)(=O)N(CC(N)=O)c1cccc(Br)c1	17*	-13	3	0	2	1
CCn1cc(C(=O)O)c(=O)c2cc(S(=O)(=O)N(C)C)ccc21	5	-16	0	3.2*	/	0
O=C(O)CC(Cc1ccccc1)C(=O)NCC12CC3CC(CC(C3)C1)C2 (stereo not given)	5	-18	1	3.2*	/	0
O=C(Nc1ccncc1)c1ccc(C(=O)Nc2ccncc2)cc1	18*	-26	1	1	-4	0
CCC(=O)NC(NC(=S)Nc1c(C)n(C)n(-c2ccccc2)c1=O)C(Cl)(Cl)Cl (stereo not given)	-9	-21	-5	1	0	0
CCOC(=O)c1sc(NS(=O)(=O)c2ccccc2Cl)nc1C	1	-24	1	-1	0	0
O=S1(=O)CC=C(CSC(=S)NC2CCS(=O)(=O)C2)C1 (stereo not given)	15*	-18	5	2	/	0
CCN1C(=O)/C(=C\N(C)C)c2ccccc21	11*	-1	0	1	3	0
O=C(c1ccco1)[C@@H]1[C@@H]2C(=O)N(c3ccc(F)cc3)C(=O)[C@@H]2C2c3ccccc3C=CN21 (stereo not given in full)	-3	-14	29	3.0*	-1	2
CCn1c(N)c(C(=O)NC)sc1=S	-4	-4	-1	0	-1	0
SMILES	Efa HMGR inh	Furin inh	ABCG2 inh	PERK inhibitor	Rad51 HR inh	ABCB1 block
Brc1c(NC2=NCCN2)ccc2nccnc12	18*	-12	2	0	9	1
CCn1cnc2c(oc3ccccc32)c1=O	11*	-12	7	0	-7	1
O=C(O)Cn1cnc2c(oc3ccccc32)c1=O	/	-25	/	1	-2	/
CCOc1cc(/C=N/N2CCOCC2)ccc1OCc1ccc(C(=O)OC)o1	-7	-13	6	1	-126	1
CCOC(=O)N1CCC2(CC1)C(C#N)=C(N)Oc1n[nH]c(C)c12	10.0*	-21	2	0	13	0
CC(=O)N1CCC2(CC1)C(C#N)=C(N)Oc1n[nH]c(C(F)(F)F)c12	0	-10	-5	2	-8	-1
CC(=NCCc1c(C)[nH]c2ccc(C)cc12)C1=C(O)CC(c2ccccc2)CC1=O (stereo not given)	-3	0	-7	-1	0	0
CC(=NCCc1c(C)[nH]c2ccc(OC(F)(F)F)cc12)C1=C(O)CC(c2ccccc2)CC1=O (stereo not given)	12*	-35	2	0	5	1
CCC(C)NC(=O)c1cn(CC)c2ccc(S(=O)(=O)N(C)C)cc2c1=O (stereo not given)	4	-12	3	0	-7	0
CCOC(=O)Cc1csc(NC(=O)COc2cccc(C)c2)n1	18*	-26	1	1	-6	0
COc1ccc(CCC(=O)NCc2cn3ccccc3n2)cc1	/	0	/	0	/	/
COc1ccc(/C=N/NC(=O)Cc2n[nH]c(=O)[nH]c2=O)cc1	/	-21	/	3.0*	2	/
CCOc1cc(C2C3=C(CCCC3=O)Nc3ccc4ncccc4c32)ccc1O (stereo not given)	12*	-18	0	0	24	0
CC(=O)NNc1ncnc2c1cnn2-c1ccc(C)cc1	-2	-26	2	0	12	0
COc1ccc(/C=N/NC(=O)CSc2n[nH]c(=O)[nH]c2=O)cc1	3	-18	1	0	-3	1
COc1ccc(CCNC2=CC(=O)N(c3ccc(F)cc3)C2=O)cc1	14*	-31	2	0	-1	0
CC(=O)c1ccc(S(=O)(=O)N2CCN(CC#N)CC2)cc1	/	-12	/	4.5*	/	/
COCc1[nH]nc2c1C1(CCSCC1)C(C#N)=C(N)O2	-2	-18	1	-1	0	0
Cc1ccc(S(=O)(=O)NNC(=O)CCCCC(=O)NNS(=O)(=O)c2ccc(C)cc2)cc1	13*	-6	3	1	4	1
CCOc1ccc(-c2cn(-c3ccc(OC)cc3)c(SC)n2)cc1	6	-2	0	-1	5	0
CCn1cc(C(=O)O)c(=O)c2cc(F)c(N3CCN(S(=O)(=O)c4ccc(Br)cc4)CC3)cc21	10*	-18	8	0	-6	1
CC[C@H](C)[C@H](NC(N)=O)C(=O)NCCc1ccc(OC)c(OC)c1	-9	-23	14	0	6	2
CN(C)S(=O)(=O)c1cccc(C(=O)Nc2ccc(S(=O)(=O)N3CCCC3)cc2)c1	14*	-25	-1	0	4	-1
